Experimental data: ChEMBL document CHEMBL1123853, “A novel class of cardiotonics. Synthesis and pharmacological properties of [4-(substituted-amino)phenyl]pyridazinones and related derivatives” (1987)

Assays:
[1] = species: Canis familiaris; test: Positive inotropic in the isolated papillary muscle of the dog.; assay type: functional, Canis lupus familiaris
Summary of the method: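 Right ventricular anterior papillary muscle with septum, from mongrel dogs (7–12 kg, pentobarbital 30 mg/kg iv). It was perfused at about 100 mmHg via the septal artery with blood from a heparinized donor dog and paced at 120/min (1 ms pulses, about 1.5× threshold). Isometric tension was recorded. Saline solutions were injected intra-arterially, with amrinone as reference. ED15 (15% rise in developed tension) was taken from log dose-response curves. Results are mean ± SEM (n = 7) or mean ± range (n = 2).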

[2] = tested on: Canis familiaris; test: Inotropic activity determined by evaluating the % change in Cardiac out put (CO)at a dose of 300 ug/kg administered intravenously […]; assay type: functional, Canis lupus familiaris
Summary of the method: (§1)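 Mongrel dogs of either sex, 7–15 kg, anesthetized with sodium pentobarbital (30 mg/kg iv), open-chest, intubated and ventilated on room air. Compounds given intravenously. A femoral artery catheter with pressure transducer recorded SBP and DBP. dP/dtmax, right ventricular contractile force, cardiac output and heart rate were also recorded, as % change at each iv dose.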

[3] = species: Canis familiaris; test: Positive inotropic activity determined in the […](that produced 30% increase in dose- response curves [dP/dt(max)]); assay type: functional; conditions: Canis lupus familiaris
Summary of the method: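 In the anesthetized open-chest dog (mongrel, 7–15 kg, pentobarbital 30 mg/kg iv, ventilated on room air), compounds were given intravenously and LV dP/dtmax was recorded. The dose giving a 30% rise in dP/dtmax was read from the dose-response curves. Results are mean ± SEM (n = 3) or mean ± range (n = 2).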

[4] = tested on: Canis familiaris; test: Inotropic activity determined by evaluating the maximum rate of rise in left ventricular pressure at a dose of 100 ug/kg administered intravenously […]; assay type: functional, Canis lupus familiaris, Muscle tissue; summary of the method: as §1
[5] = tested on: Canis familiaris; test: Inotropic activity determined by evaluating the % change in Cardiac out put (CO)at a dose of 100 ug/kg administered intravenously […]; assay type: functional, Canis lupus familiaris; summary of the method: as §1
[6] = tested on: Canis familiaris; test: Inotropic activity determined by evaluating the % change in Systolic Blood Pressure (SBP) at a dose of 300 ug/kg administered intravenously […]; assay type: functional, Canis lupus familiaris, Muscle tissue; summary of the method: as §1
[7] = tested on: Canis familiaris; test: Inotropic activity determined by evaluating the % change in contractile force (CF) of right ventricle at a dose of 100 ug/kg administered intravenously […]; assay type: functional, Canis lupus familiaris, Heart right ventricle; summary of the method: as §1
[8] = tested on: Canis familiaris; test: Inotropic activity determined by evaluating the % change in Heart Rate (HR) at a dose of 100 ug/kg administered intravenously […]; assay type: functional, Canis lupus familiaris; summary of the method: as §1
[9] = tested on: Canis familiaris; test: Inotropic activity determined by evaluating the % change in Heart Rate (HR) at a dose of 300 ug/kg administered intravenously […]; assay type: functional, Canis lupus familiaris, Muscle tissue; summary of the method: as §1
[10] = tested on: Canis familiaris; test: Inotropic activity determined by evaluating the maximum rate of rise in left ventricular pressure at a dose of 300 ug/kg administered intravenously […]; assay type: functional, Canis lupus familiaris, Muscle tissue; summary of the method: as §1
[11] = tested on: Canis familiaris; test: Inotropic activity determined by evaluating the % change in contractile force (CF) of right ventricle at a dose of 300 ug/kg administered intravenously […]; assay type: functional, Canis lupus familiaris, Heart right ventricle; summary of the method: as §1
[12] = tested on: Canis familiaris; test: Inotropic activity determined by evaluating the % change in Systolic Blood Pressure (SBP) at a dose of 100 ug/kg administered intravenously […]; assay type: functional, Canis lupus familiaris, Muscle tissue; summary of the method: as §1
[13] = tested on: Canis familiaris; test: Inotropic activity determined by evaluating the % change in Diastolic Blood Pressure (DBP) at a dose of 300 ug/kg administered intravenously […]; assay type: functional, Canis lupus familiaris; summary of the method: as §1
[14] = tested on: Canis familiaris; test: Inotropic activity determined by evaluating the % change in Diastolic Blood Pressure (DBP) at a dose of 100 ug/kg administered intravenously […]; assay type: functional, Canis lupus familiaris; summary of the method: as §1
[15] = tested on: Canis familiaris; test: Inotropic activity determined by evaluating the % change in Cardiac out put (CO)at a dose of 30 ug/kg administered intravenously […]; assay type: functional, Canis lupus familiaris; summary of the method: as §1
[16] = tested on: Canis familiaris; test: Inotropic activity determined by evaluating the % change in Diastolic Blood Pressure (DBP) at a dose of 30 ug/kg administered intravenously […]; assay type: functional, Canis lupus familiaris; summary of the method: as §1
[17] = tested on: Canis familiaris; test: Inotropic activity determined by evaluating the maximum rate of rise in left ventricular pressure at a dose of 30 ug/kg administered intravenously […]; assay type: functional, Canis lupus familiaris, Muscle tissue; summary of the method: as §1
[18] = tested on: Canis familiaris; test: Inotropic activity determined by evaluating the % change in contractile force (CF) of right ventricle at a dose of 30 ug/kg administered intravenously […]; assay type: functional, Canis lupus familiaris, Heart right ventricle; summary of the method: as §1
[19] = tested on: Canis familiaris; test: Inotropic activity determined by evaluating the % change in Systolic Blood Pressure (SBP) at a dose of 30 ug/kg administered intravenously […]; assay type: functional, Canis lupus familiaris, Muscle tissue; summary of the method: as §1
[20] = tested on: Canis familiaris; test: Inotropic activity determined by evaluating the % change in Heart Rate (HR) at a dose of 30 ug/kg administered intravenously […]; assay type: functional, Canis lupus familiaris; summary of the method: as §1
[21] = tested on: Canis familiaris; test: Inotropic activity determined by evaluating the % change in Diastolic Blood Pressure (DBP) at a dose of 10 ug/kg administered intravenously […]; assay type: functional, Canis lupus familiaris; summary of the method: as §1
[22] = tested on: Canis familiaris; test: Inotropic activity determined by evaluating the % change in Systolic Blood Pressure (SBP) at a dose of 10 ug/kg administered intravenously […]; assay type: functional, Canis lupus familiaris; summary of the method: as §1
[23] = tested on: Canis familiaris; test: Inotropic activity determined by evaluating the % change in Cardiac out put (CO)at a dose of 10 ug/kg administered intravenously […]; assay type: functional, Canis lupus familiaris; summary of the method: as §1
[24] = tested on: Canis familiaris; test: Inotropic activity determined by evaluating the % change in contractile force (CF) of right ventricle at a dose of 10 ug/kg administered intravenously […]; assay type: functional, Canis lupus familiaris, Heart right ventricle; summary of the method: as §1
[25] = tested on: Canis familiaris; test: Inotropic activity determined by evaluating the % change in Heart Rate (HR) at a dose of 10 ug/kg administered intravenously […]; assay type: functional, Canis lupus familiaris; summary of the method: as §1
[26] = tested on: Canis familiaris; test: Inotropic activity determined by evaluating the maximum rate of rise in left ventricular pressure at a dose of 10 ug/kg administered intravenously […]; assay type: functional, Canis lupus familiaris, Muscle tissue; summary of the method: as §1

Row | SMILES | ED15 [1] [µg] | ED30 [3] [mg/kg] | dP/dt [4] [%] | Change of CO [5] [%] | Change of CF [7] [%] | Change of HR [8] [%] | Change of SBP [12] [%] | Change of DBP [14] [%] | Change of CO [15] [%] | Change of DBP [16] [%] | dP/dt [17] [%] | Change of CF [18] [%] | Change of SBP [19] [%] | Change of HR [20] [%] | also measured
1 | Cl.O=C1CCC(c2ccc(Nc3ccnc4ccccc34)cc2)=NN1 | >300 | – | – | – | – | – | – | – | – | – | – | – | – | – | –
2 | CCC1CC(=O)NN=C1c1ccc(Nc2ccncc2)cc1.Cl (stereo unspecified) | 23 | 0.256 | 20.4 | 15.2 | 23.7 | 12 | -8.8 | -15.1 | – | – | – | – | – | – | Change of CO [2]: 19.2%; Change of SBP [6]: -11.1%; Change of HR [9]: 22.5%; dP/dt [10]: 34.8%; Change of CF [11]: 35.7%; Change of DBP [13]: -18.3%
3 | CC1CC(=O)NN=C1c1ccc(N(C)c2ccncc2)cc1.Cl (stereo unspecified) | 18.5 | > 0.1 | 27.5 | 13.3 | 41.2 | 22.8 | -5.5 | -13.9 | 8.9 | -3.2 | 11 | 13 | -0.6 | 2.6 | –
4 | CN(c1ccc(C2=NNC(=O)CC2)cc1)c1ccccn1.Cl | 5.6 | > 0.1 | 32.5 | 18.7 | 37.7 | 9.5 | -10.5 | -17.8 | 13.2 | -9.6 | 14.3 | 16.5 | -6.3 | 4.5 | –
5 | Cl.O=C1CCC(c2ccc(Nc3ccccn3)cc2)=NN1 | 17.5 | 0.106 | 37.8 | 22.1 | 40.5 | 16.7 | -27.2 | -25.5 | 13.9 | -15.6 | 16.1 | 22 | -13.7 | 6.7 | –
6 | Cl.O=C1CCC(c2ccc(Nc3ncccn3)cc2)=NN1 | 165 | – | – | – | – | – | – | – | – | – | – | – | – | – | –
7 | CN(c1ccncc1)c1ccc(C2=NNC(=O)CC2)cc1.Cl | 38 | > 0.3 | 13.6 | 5.9 | 11 | 1.4 | -2.1 | -4 | – | – | – | – | – | – | Change of CO [2]: 8.7%; Change of SBP [6]: -5.8%; Change of HR [9]: 2.7%; dP/dt [10]: 17.8%; Change of CF [11]: 20%; Change of DBP [13]: -10.3%
8 | O=C1CCC(c2ccc(-n3ccnc3)cc2)=NN1 [IMAZODAN] | – | 0.046 | 49.3 | 35.5 | 83.8 | 16.1 | -16.9 | -28.3 | 26.3 | -16.5 | 22.3 | 42.2 | -9.6 | 8.1 | Change of DBP [21]: -8.1%; Change of SBP [22]: -4.8%; Change of CO [23]: 11.2%; Change of CF [24]: 13.8%; Change of HR [25]: 3.6%; dP/dt [26]: 10.3%
